Experimental data taken from ChEMBL document CHEMBL1156826, “Multifunctional antioxidants for the treatment of age-related diseases” (J Med Chem, 2010).
Active and inactive are the calls of the source. The calls are words filed in the database; no cut-off is given here.

Tests used:
[1] = Binding affinity to Ca(2+) ions assessed as percent parent peaks remaining by electrospray ionization mass spectrometry; set-up: concentration or dose not given beside the values
In short: (§1)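 Metal ion stocks (1 mM in double-distilled water) were prepared from ammonium iron(II) sulfate, iron(III) nitrate, copper(I) chloride, copper(II) chloride, zinc chloride, magnesium chloride or calcium chloride. Each was mixed with compound at metal:compound ratios of 10:1, 1:1 and 1:10, keeping the final compound concentration at 50 μM.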

[2] = Binding affinity to Zn(2+) ions assessed as percent parent peaks remaining by electrospray ionization mass spectrometry; set-up: concentration or dose not given beside the values; in short: as §1
[3] = Binding affinity to Cu(1+) ions assessed as percent parent peaks remaining by electrospray ionization mass spectrometry; set-up: concentration or dose not given beside the values; in short: as §1
SRA1 [4] = experiment: Cytoprotection in human SRA1 cells assessed as protection against H2O2-induced cell death after 2 hrs by MTS assay; format: functional, cell-based
In short: (§2)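 Cells are seeded at 1 × 10⁴ per well and pre-treated 1 hr in FBS-free medium with 100 μM compound, then given 1 mM H2O2, or 1 mM H2O2 plus 1 mM iron(II) chloride (Fenton), for 2 hr. After a PBS wash, MTS is added in blank medium for 1.5 hr at 37 °C and read at 490 nm. Results are normalized to cells without H2O2 (100%), mean ± SD of three experiments.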

HAh [5] = experiment: Antioxidant activity in human HAh cells assessed as inhibition of Fenton's reagent-induced reduction of cellular glutathione level after 2 hrs by DTNB method; format: functional, cell-based
In short: (§3)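 Cells are pre-incubated 1 hr in FBS-free medium with 100 μM compound, then given 1 mM H2O2, or 1 mM H2O2 plus 1 mM iron(II) chloride (Fenton), for 2 hr. Cells are washed with PBS, scraped and homogenized; supernatant protein is measured by Bradford. Homogenate is deproteinized with 20% TCA, and GSH is read at 412 nm (DTNB). Values are nmol GSH/mg protein, normalized to unexposed cells (100%), in triplicate.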

ARPE-19 [6] = experiment: Cytoprotection in human ARPE19 cells assessed as protection against Fenton's reagent-induced cell death after 2 hrs by MTS assay; format: functional, cell-based; in short: as §2
[7] = Binding affinity to Mg(2+) ions assessed as percent parent peaks remaining by electrospray ionization mass spectrometry; set-up: concentration or dose not given beside the values; in short: as §1
SRA1 [8] = experiment: Antioxidant activity in human SRA1 cells assessed as inhibition of H2O2-induced reduction of cellular glutathione level after 2 hrs by DTNB method; format: functional, cell-based; in short: as §3
SRA1 [9] = experiment: Cytoprotection in human SRA1 cells assessed as protection against Fenton's reagent-induced cell death after 2 hrs by MTS assay; format: functional, cell-based; in short: as §2
[10] = Binding affinity to Fe(2+) ions assessed as percent parent peaks remaining by electrospray ionization mass spectrometry; set-up: concentration or dose not given beside the values; in short: as §1
SRA1 [11] = experiment: Antioxidant activity in human SRA1 cells assessed as inhibition of Fenton's reagent-induced reduction of cellular glutathione level after 2 hrs by DTNB method; format: functional, cell-based; in short: as §3
[12] = Binding affinity to Cu(2+) ions assessed as percent parent peaks remaining by electrospray ionization mass spectrometry; set-up: concentration or dose not given beside the values; in short: as §1
ARPE-19 [13] = experiment: Antioxidant activity in human […] cells assessed as inhibition of Fenton's reagent-induced reduction of cellular glutathione level after 2 hrs by DTNB method; format: functional, cell-based; in short: as §3
[14] = Binding affinity to Fe(3+) ions assessed as percent parent peaks remaining by electrospray ionization mass spectrometry; set-up: concentration or dose not given beside the values; in short: as §1
HAh [15] = experiment: Cytoprotection in human HAh cells assessed as protection against Fenton's reagent-induced cell death after 2 hrs by MTS assay; format: functional, cell-based; in short: as §2

Activity [1] [%]	Activity [2] [%]	Activity [3] [%]	Activity [7] [%]	Activity [10] [%]	Activity [12] [%]	Activity [14] [%]	Structure (SMILES)	Activity (SRA1 [4])	Activity (HAh [5])	Activity (ARPE-19 [6])	Activity (SRA1 [8])	Activity (SRA1 [9])	Activity (SRA1 [11])	Activity (ARPE-19 [13])	Activity (HAh [15])
100	12.7	4.2	100	6.9	3	8.2	CN(C)S(=O)(=O)N1CC(=O)N(c2ncc(O)cn2)C(=O)C1	Active	Active	Active	Active	Active	Active	Active	Active
100	13.8	4.1	100	7.3	3.4	7.6	COc1cc(OC)nc(N2C(=O)CN(S(=O)(=O)N(C)C)CC2=O)n1	inactive	Active	Active	inactive		Active	Active	Active
100	100	100	100	100	100	100	CN(C)S(=O)(=O)N1CCN(c2ncc(O)cn2)CC1	Active	Active	Active	Active	Active		Active	Active
100	15.3	3.6	100	8.1	4.4	10	CN(C)S(=O)(=O)N1CC(=O)N(c2ncccn2)C(=O)C1	inactive	Active	Active	inactive		Active	Active	Active
							Cc1c(C)c2c(c(C)c1O)CCC(C)(C(=O)O)O2 (stereo unspecified)	Active	Active						
100	14.6	4	100	7.5	3.6	8.2	COc1nc(N2C(=O)CN(S(=O)(=O)N(C)C)CC2=O)nc(OC)c1O	Active	Active	Active	Active	Active	Active	Active	Active
100	100	100	100	100	100	100	CN(C)S(=O)(=O)N1CCN(c2ncccn2)CC1	inactive			inactive				
100	100	100	100	100	100	100	COc1nc(N2CCN(S(=O)(=O)N(C)C)CC2)nc(OC)c1O	Active	Active	Active	Active	Active		Active	Active
100	100	100	100	100	100	100	COc1cc(OC)nc(N2CCN(S(=O)(=O)N(C)C)CC2)n1	inactive			inactive				
